Data taken from ChEMBL document CHEMBL2069246, “Oxadiazoles in medicinal chemistry” (J Med Chem, 2012).
Each block holds one compound with its values, some of them ahead of it.

Assays:
[1] = biological target: Voltage-gated inwardly rectifying potassium channel KCNH2 (Homo sapiens, UniProt Q12809); test: Inhibition of human ERG channel expressed in CHO cells by patch clamp assay
[2] = Dissociation constant, pKa of the compound; format: physicochemical
[3] = Lipophilicity, log D of the compound at pH 7.4; format: physicochemical; conditions: buffer
[4] = biological target: CYP2C9 (Homo sapiens, UniProt P11712); test: Time dependent inhibition of human recombinant CYP2C9 coexpressed in Escherichia coli at 50 uM using diclofenac as probe; format: ADME
Procedure, shortened: (§1)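 Time-dependent inhibition of human recombinant P450s. Compound is preincubated 30 min at 37 °C with and without NADPH, then percent inhibition is read. Run at 10 and 50 μM, with the 50 μM value reported.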

[5] = biological target: T1, Cytochrome P450 2C19 (Homo sapiens, UniProt P33261); test: Activity of human recombinant CYP2C19 assessed as enzyme contribution towards compound metabolism at 37 degC; format: ADME
Procedure, shortened: (§2)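 CYP reaction phenotyping with human recombinant P450 isoforms at 37 °C. Each isoform's share of compound metabolism is given as percent contribution relative to the other isoforms in the test.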

[6] = biological target: T1, Cytochrome P450 2C19; test: Inhibition of human recombinant CYP2C19 coexpressed in Escherichia coli; format: ADME
Procedure, shortened: (§3)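 Human recombinant cytochrome P450s at 37 °C. Read-out is inhibition of metabolic degradation of each isoform's substrate. Percent inhibition is measured at five test concentrations and converted to IC50.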

[7] = biological target: T2, Cytochrome P450 3A4 (Homo sapiens, UniProt P08684); test: Activity of human recombinant CYP3A4 assessed as enzyme contribution towards compound metabolism at 37 degC; format: ADME; design: concentration or dose not given beside the values; procedure, shortened: as §2
[8] = biological target: T3, Cytochrome P450 2C8 (Homo sapiens, UniProt P10632); test: Inhibition of human recombinant CYP2C8 coexpressed in Escherichia coli; format: ADME; procedure, shortened: as §3
T3 sequence (P10632 whole entry): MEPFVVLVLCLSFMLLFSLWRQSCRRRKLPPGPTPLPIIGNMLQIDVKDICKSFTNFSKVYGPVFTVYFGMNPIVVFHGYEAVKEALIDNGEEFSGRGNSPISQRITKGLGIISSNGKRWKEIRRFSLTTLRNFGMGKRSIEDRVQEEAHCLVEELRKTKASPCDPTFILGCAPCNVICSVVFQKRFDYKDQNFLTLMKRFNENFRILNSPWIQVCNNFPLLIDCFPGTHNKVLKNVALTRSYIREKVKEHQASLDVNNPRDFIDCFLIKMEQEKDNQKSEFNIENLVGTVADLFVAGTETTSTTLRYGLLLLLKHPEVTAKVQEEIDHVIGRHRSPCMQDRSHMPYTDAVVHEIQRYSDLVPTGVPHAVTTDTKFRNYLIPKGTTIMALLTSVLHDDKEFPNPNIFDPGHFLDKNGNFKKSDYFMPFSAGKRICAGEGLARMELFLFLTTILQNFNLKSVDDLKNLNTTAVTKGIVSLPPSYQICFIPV

[9] = biological target: CYP2C19 (Homo sapiens, UniProt P33261); test: Time dependent inhibition of human recombinant CYP2C19 coexpressed in Escherichia coli at 50 uM using mephenytoin as probe; format: ADME; procedure, shortened: as §1
[10] = biological target: T4, Cytochrome P450 2D6 (Homo sapiens, UniProt P10635); test: Inhibition of human recombinant CYP2D6 coexpressed in Escherichia coli; format: ADME; procedure, shortened: as §3
[11] = biological target: T5, Cytochrome P450 1A2 (Homo sapiens, UniProt P05177); test: Inhibition of human recombinant CYP1A2 coexpressed in Escherichia coli using phenacetin as probe; format: ADME; procedure, shortened: as §3
T5 sequence (P05177 whole entry): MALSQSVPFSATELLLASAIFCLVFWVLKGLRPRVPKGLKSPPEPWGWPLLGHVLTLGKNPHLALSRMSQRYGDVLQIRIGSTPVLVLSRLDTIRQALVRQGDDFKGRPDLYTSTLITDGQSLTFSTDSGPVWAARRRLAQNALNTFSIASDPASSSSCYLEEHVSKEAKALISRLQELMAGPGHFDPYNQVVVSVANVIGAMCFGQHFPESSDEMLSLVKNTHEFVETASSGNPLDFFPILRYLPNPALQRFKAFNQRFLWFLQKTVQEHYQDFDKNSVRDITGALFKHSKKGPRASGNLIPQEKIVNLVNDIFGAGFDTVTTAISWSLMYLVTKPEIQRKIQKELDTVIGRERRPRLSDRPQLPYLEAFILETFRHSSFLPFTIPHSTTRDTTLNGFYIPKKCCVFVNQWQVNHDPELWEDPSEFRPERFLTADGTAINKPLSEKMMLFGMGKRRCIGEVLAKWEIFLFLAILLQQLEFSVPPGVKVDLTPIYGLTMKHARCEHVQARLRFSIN

[12] = Intrinsic clearance in human liver microsomes at 1 mg/ml; format: ADME, Microsome; conditions: read-out: CLH
Procedure, shortened: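 Compound incubated 45 min at 37 °C with human liver microsomes at 1 mg/mL. CLint is taken from the rate of parent disappearance.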

[13] = biological target: T6, CYP2C8 (Homo sapiens, UniProt P10632); test: Time dependent inhibition of human recombinant CYP2C8 coexpressed in Escherichia coli at 50 uM using amodiaquine as probe; format: ADME; procedure, shortened: as §1
T6 sequence (P10632 whole entry): T3 sequence (P10632 whole entry)

[14] = biological target: CYP2D6 (Homo sapiens, UniProt P10635); test: Time dependent inhibition of human recombinant CYP2D6 coexpressed in Escherichia coli at 50 uM using bufuralol as probe; format: ADME; procedure, shortened: as §1
[15] = biological target: T7, Cytochrome P450 2C9 (Homo sapiens, UniProt P11712); test: Activity of human recombinant CYP2C9 assessed as enzyme contribution towards compound metabolism at 37 degC; format: ADME; procedure, shortened: as §2
[16] = biological target: T7, Cytochrome P450 2C9; test: Inhibition of human recombinant CYP2C9 coexpressed in Escherichia coli; format: ADME; procedure, shortened: as §3
[17] = biological target: T5, Cytochrome P450 1A2; test: Activity of human recombinant CYP1A2 assessed as enzyme contribution towards compound metabolism at 37 degC; format: ADME; procedure, shortened: as §2
[18] = biological target: T4, Cytochrome P450 2D6; test: Activity of human recombinant CYP2D6 assessed as enzyme contribution towards compound metabolism at 37 degC; format: ADME; procedure, shortened: as §2
[19] = biological target: T3, Cytochrome P450 2C8; test: Activity of human recombinant CYP2C8 assessed as enzyme contribution towards compound metabolism at 37 degC; format: ADME; procedure, shortened: as §2
[20] = biological target: T2, Cytochrome P450 3A4; test: Inhibition of human recombinant CYP3A4 coexpressed in Escherichia coli; format: ADME; procedure, shortened: as §3
[21] = biological target: T8, CYP1A2 (Homo sapiens, UniProt P05177); test: Time dependent inhibition of human recombinant CYP1A2 coexpressed in Escherichia coli at 50 uM using phenacetin as probe; format: ADME; procedure, shortened: as §1
T8 sequence (P05177 whole entry): T5 sequence (P05177 whole entry)

[22] = biological target: CYP3A4 (Homo sapiens, UniProt P08684); test: Time dependent inhibition of human recombinant CYP3A4 coexpressed in Escherichia coli at 50 uM using midazolam as probe; format: ADME; procedure, shortened: as §1
CYP3A4, sequence (P08684 whole entry): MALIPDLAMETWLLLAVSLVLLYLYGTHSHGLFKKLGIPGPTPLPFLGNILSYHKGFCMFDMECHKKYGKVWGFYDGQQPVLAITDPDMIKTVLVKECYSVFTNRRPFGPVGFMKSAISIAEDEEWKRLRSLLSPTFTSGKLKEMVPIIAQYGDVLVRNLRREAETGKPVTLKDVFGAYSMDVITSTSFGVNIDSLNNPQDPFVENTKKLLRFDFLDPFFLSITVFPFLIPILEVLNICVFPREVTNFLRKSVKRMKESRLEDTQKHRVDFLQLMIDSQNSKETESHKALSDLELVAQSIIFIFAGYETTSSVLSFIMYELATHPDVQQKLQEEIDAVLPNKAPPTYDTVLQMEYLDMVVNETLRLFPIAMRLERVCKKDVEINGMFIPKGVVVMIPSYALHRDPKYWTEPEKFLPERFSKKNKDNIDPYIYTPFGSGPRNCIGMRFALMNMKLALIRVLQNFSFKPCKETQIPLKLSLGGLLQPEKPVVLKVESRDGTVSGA

T1 sequence (P33261 whole entry, canonical isoform): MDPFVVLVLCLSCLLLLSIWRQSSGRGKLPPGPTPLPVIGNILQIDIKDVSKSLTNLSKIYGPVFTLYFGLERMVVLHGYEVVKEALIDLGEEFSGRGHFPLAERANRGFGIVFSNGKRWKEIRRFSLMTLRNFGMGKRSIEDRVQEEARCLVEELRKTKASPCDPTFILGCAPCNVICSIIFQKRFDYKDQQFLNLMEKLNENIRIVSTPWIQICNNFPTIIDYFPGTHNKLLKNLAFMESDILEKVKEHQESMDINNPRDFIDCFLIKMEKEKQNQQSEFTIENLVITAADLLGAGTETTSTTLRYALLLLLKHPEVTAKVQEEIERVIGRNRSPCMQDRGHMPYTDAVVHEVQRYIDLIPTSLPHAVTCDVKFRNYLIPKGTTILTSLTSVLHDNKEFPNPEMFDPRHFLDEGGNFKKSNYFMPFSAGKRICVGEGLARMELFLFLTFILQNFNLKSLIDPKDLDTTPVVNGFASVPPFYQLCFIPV
T2 sequence (P08684 whole entry): as the sequence (P08684 whole entry) above
T7 sequence (P11712 whole entry): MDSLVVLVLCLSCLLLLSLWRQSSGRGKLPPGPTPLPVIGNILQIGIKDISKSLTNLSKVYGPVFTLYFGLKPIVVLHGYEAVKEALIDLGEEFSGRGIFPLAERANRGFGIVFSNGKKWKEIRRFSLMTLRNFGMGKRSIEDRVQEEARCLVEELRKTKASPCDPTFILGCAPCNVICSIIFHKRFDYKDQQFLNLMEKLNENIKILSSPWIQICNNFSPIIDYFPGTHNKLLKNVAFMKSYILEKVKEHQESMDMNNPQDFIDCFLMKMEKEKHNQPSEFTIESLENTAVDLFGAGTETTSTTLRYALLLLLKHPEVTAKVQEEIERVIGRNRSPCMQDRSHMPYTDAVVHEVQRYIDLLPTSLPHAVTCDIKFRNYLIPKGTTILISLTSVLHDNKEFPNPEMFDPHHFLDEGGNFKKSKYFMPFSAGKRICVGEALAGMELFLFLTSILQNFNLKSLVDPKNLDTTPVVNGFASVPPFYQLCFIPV
T4 sequence (P10635 whole entry): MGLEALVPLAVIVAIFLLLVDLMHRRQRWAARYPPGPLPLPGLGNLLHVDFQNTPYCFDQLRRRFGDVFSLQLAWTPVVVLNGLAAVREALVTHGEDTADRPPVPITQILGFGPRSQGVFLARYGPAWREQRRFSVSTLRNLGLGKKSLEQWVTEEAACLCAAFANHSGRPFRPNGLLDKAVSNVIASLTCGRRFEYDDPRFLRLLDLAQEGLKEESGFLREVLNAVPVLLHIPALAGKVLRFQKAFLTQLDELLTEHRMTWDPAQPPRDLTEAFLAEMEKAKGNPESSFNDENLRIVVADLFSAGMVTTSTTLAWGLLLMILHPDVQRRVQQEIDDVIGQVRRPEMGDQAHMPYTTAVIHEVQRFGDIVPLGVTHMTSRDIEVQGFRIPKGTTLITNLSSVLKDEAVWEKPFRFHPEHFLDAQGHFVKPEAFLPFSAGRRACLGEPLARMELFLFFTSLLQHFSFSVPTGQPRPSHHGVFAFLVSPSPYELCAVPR
Voltage-gated inwardly rectifying potassium channel KCNH2, sequence (Q12809 whole entry): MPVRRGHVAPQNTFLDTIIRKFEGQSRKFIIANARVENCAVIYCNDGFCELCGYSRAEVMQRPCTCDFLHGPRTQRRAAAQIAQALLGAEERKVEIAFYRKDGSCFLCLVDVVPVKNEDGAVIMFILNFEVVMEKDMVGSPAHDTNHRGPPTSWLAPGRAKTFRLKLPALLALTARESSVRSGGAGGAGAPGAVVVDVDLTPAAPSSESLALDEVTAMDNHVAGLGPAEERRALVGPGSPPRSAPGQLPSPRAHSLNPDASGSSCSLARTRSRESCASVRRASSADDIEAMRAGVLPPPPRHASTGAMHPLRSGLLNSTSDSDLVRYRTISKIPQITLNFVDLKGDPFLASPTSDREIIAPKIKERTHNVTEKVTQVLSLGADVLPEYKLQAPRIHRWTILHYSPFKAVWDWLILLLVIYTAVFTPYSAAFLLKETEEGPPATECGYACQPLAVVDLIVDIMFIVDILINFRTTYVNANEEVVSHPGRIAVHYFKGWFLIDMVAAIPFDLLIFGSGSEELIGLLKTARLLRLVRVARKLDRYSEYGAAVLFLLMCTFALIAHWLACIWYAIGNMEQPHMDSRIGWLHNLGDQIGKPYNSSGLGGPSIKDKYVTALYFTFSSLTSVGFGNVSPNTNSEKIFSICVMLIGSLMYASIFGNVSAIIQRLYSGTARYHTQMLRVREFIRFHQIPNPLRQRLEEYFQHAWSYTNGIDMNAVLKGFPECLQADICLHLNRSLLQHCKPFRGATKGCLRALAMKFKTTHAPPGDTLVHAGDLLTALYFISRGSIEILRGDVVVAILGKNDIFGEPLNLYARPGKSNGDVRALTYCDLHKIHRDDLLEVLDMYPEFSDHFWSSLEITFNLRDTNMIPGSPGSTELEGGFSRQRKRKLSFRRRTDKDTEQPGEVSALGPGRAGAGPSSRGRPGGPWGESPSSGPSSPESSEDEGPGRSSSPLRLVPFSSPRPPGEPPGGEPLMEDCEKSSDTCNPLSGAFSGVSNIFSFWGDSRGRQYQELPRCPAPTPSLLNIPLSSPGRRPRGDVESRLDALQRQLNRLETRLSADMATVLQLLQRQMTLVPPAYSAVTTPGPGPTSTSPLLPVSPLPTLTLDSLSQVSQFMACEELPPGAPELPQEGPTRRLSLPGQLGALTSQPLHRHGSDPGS
CYP2C19, sequence (P33261 whole entry): as the sequence (P33261 whole entry, canonical isoform) above
CYP2C9, sequence (P11712 whole entry): as the sequence (P11712 whole entry) above
CYP2D6, sequence (P10635 whole entry): as the sequence (P10635 whole entry) above

SMILES: C[C@@H](Oc1nnc(-c2ccncc2)n1C)c1nnc(-c2cccc(Cl)c2)o1
IC50 [1]: 21.5 µM
pKa [2]: 3.7
logD [3]: 2.3

SMILES: CCOC(=O)N1CCN(Cc2nc(-c3cccc(Cl)c3)no2)CC1
pKa [2]: 3.4
logD [3]: 4.8

SMILES: CCOC(=O)N1CCN(Cc2noc(-c3cc(Cl)ccc3F)n2)CC1
IC50 [1]: 31 µM
pKa [2]: 4
logD [3]: 4.3

SMILES: CN(Cc1nc2ccccc2c(=O)[nH]1)Cc1nnc(-c2ccccc2)o1
IC50 [1]: > 33 µM
pKa [2]: 2.3
logD [3]: 2

SMILES: c1cncc(-c2ccc(-c3noc(C4CN5CCC4CC5)n3)o2)c1 (centres undefined)
IC50 [1]: 6.4 µM
pKa [2]: 8.8
logD [3]: 0.7

SMILES: CCOC(=O)N1CCN(Cc2nnc(-c3cccc(Cl)c3)o2)CC1
pKa [2]: 3.5
logD [3]: 3.3

Now from value to compound:

inhibition at 50 µM [4]: < 19%
Activity [5]: 0.1%
IC50 [6]: 1.3 µM
Activity [7]: 99.8%
IC50 [8]: > 20 µM
inhibition at 50 µM [9]: < 12%
IC50 [10]: 9.4 µM
IC50 [11]: > 20 µM
microsomal CLint [12]: 93 µL/min/mg
inhibition at 50 µM [13]: < 14%
inhibition at 50 µM [14]: < 11%
CYP isoform contribution to compound metabolism [15]: 0.1%
IC50 [16]: 2.2 µM
Activity [17]: 0%
Activity [18]: 0.1%
Activity [19]: 0%
IC50 [20]: 14.6 µM
inhibition at 50 µM [21]: < 10%
inhibition at 50 µM [22]: 42%
SMILES: O=C(NCc1ccncc1)c1nc(CS(=O)(=O)c2ccccc2)no1

inhibition at 50 µM [4]: < 19%
Activity [5]: 0%
IC50 [6]: 9.8 µM
Activity [7]: 0%
IC50 [8]: > 20 µM
inhibition at 50 µM [9]: < 12%
IC50 [10]: 5.7 µM
IC50 [11]: > 20 µM
microsomal CLint [12]: < 5 µL/min/mg
inhibition at 50 µM [13]: < 14%
inhibition at 50 µM [14]: < 11%
CYP isoform contribution to compound metabolism [15]: 0%
IC50 [16]: 1.7 µM
Activity [17]: 0%
Activity [18]: 100%
Activity [19]: 0%
IC50 [20]: > 20 µM
inhibition at 50 µM [21]: < 10%
inhibition at 50 µM [22]: < 7%
SMILES: O=C(NCc1ccncc1)c1nnc(CS(=O)(=O)c2ccccc2)o1
